Active and inactive are the calls of the source. The rule behind the calls is not given here.
Legend:
[1] = system: Protein cereblon/Cyclin-dependent kinase 2 (Mus musculus); assay: Protac activity at CDK2/CRBN E3 ligase in mouse HEI-OC1 cells assessed as induction of CDK2 protein degradation at 100 nM measured after 24 hrs by Western blot analysis
Danio rerio [2] = species: Danio rerio; assay: Protection of cisplatin-induced ototoxicity in 5 days post fertilization zebrafish assessed as protection neuromast hair cells at 0.001 to 1 nM measured after 24 hrs by fluorescence microscopy; type: functional, organism-based; details: dose upper 1.0 µM, time 5.0 day, in the assay text read “0.001 to 1 µM” for “0.001 to 1 nM”
Procedure, shortened: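 Zebrafish larvae at 4 dpf pre-exposed 24 h to 0.1 nM–1 μM in E3, then co-incubated 6 h with compound plus cisplatin 400 μM. After 1 h recovery, fish were fixed in 4% PFA and immunostained for otoferlin. Hair cells in otic, middle and opercular neuromasts were counted manually under a 40x fluorescence objective, 6–8 fish per experiment; mean ± SEM.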

Danio rerio [3] = species: Danio rerio; assay: Protection of kainic acid-induced ototoxicity in 5 days post fertilization zebrafish assessed as protection neuromast hair cells at 5 to 100 nM measured after 24 hrs by fluorescence microscopy; details: dose 5-100 nM, time 5.0 day
[4] = target: von Hippel-Lindau disease tumor suppressor/CDK2 (Danio rerio) (UniProt Q7ZWB1+Q68EH9); assay: PROTAC activity at CDK2/VHL E3 ligase in 5 days post fertilization zebrafish assessed as decrease in CDK2 abundance measured after 24 hrs by immunoblot analysis; details: dose 1.0 µM
Procedure, shortened: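 TuAB zebrafish larvae at 4 dpf, kept in E3 medium (pH 7.2) at 28.5°C, exposed 24 h to 0.1 nM–1 μM in E3 (controls 0.1% DMSO). Fish were collected before any ototoxin. Lysates were run at 20–30 μg protein per lane, probed with anti-CDK2 (1:500) against β-actin, and CDK2 bands quantified from three independent experiments.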

[5] = target: von Hippel-Lindau E3 ligase/Cyclin-dependent kinase 2 (Mus musculus); assay: Protac activity at CDK2/VHL E3 ligase in mouse HEI-OC1 cells assessed as induction of CDK2 protein degradation measured after 24 hrs by Western blot analysis

Cc1ncc(-c2ccnc(Nc3ccc(S(=O)(=O)CCCc4cn(CCOCCOCCOCCNc5cccc6c5C(=O)N(C5CCC(=O)NC5=O)C6=O)nn4)cc3)n2)n1C(C)C (stereo unspecified)
Activity [1]: inactive

Cc1ncsc1-c1ccc(CNC(=O)[C@@H]2C[C@@H](O)CN2C(=O)[C@@H](NC(=O)COCCn2cc(CCCS(=O)(=O)c3ccc(Nc4nccc(-c5cnc(C)n5C(C)C)n4)cc3)nn2)C(C)(C)C)cc1
Activity (Danio rerio [2]): Active | Activity (Danio rerio [3]): Active | Activity [4]: Active | DC50 [5]: 100 nM

O=C1CCC(N2C(=O)c3cccc(NCCOCCOCCOCCn4cc(CO[C@H]5CC[C@H](NC(=O)c6n[nH]cc6NC(=O)c6c(F)cccc6F)CC5)nn4)c3C2=O)C(=O)N1 (stereo partly specified)
Activity [1]: inactive
